Measurements taken from ChEMBL document CHEMBL1157842, “Novel derivatives of 1,3,4-oxadiazoles are potent mitostatic agents featuring strong microtubule depolymerizing activity in the sea urchin embryo and cell culture assays” (Eur J Med Chem, 2010).
Activity calls are given as the source filed them.

How the values were obtained:
Paracentrotus lividus [1] = assay: Cytotoxicity against Paracentrotus lividus embryo assessed as embryo spinning after 9 to 12 hrs fertilization and 0.5 to 20 hrs treatment; assay type: functional, organism-based
Summary of the method: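 Paracentrotus lividus free-swimming blastulae treated just after hatching (9–12 h post-fertilization). Behavior was monitored by light microscopy and embryo spinning scored as threshold concentration. Embryos were held in filtered sea water at room temperature with paddle agitation. Compound stocks were in 95% EtOH or DMSO diluted in EtOH; maximal tolerated final DMSO 0.05%, EtOH 1%.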

Paracentrotus lividus [2] = assay: Antimitotic activity against Paracentrotus lividus embryo assessed as cleavage arrest after 10 to 15 mins fertilization 45 to 60 mins before first mitotic cycle completeion; assay type: functional, organism-based
Summary of the method: (§1)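 Paracentrotus lividus embryos, gametes obtained by intracoelomic 0.5 M KCl injection. Fertilized eggs ([…] post-fertilization, 45–60 min before first mitosis) were exposed to 2-fold decreasing concentrations, at up to 3000 embryos/mL in filtered sea water at room temperature. Stocks were 5 mM in 95% EtOH or 5–10 mM in DMSO, diluted 10-fold with 95% EtOH. Read-out was scored at 2.5–6 h: threshold concentration for cleavage alteration or full mitotic arrest. Duplicate measurements.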

A549 [3] = assay: Cytotoxicity against human A549 cells after 24 hrs by MTT assay; assay type: functional, cell-based; conditions: A549, 24 h
Summary of the method: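 A549 cells in DMEM/10% FBS at 3 × 10³ cells/well, treated 24 h (8 wells per concentration), with 0.4% DMSO as control. MTT (final 0.5 mg/mL) was added for the last 2 h and formazan dissolved in DMSO containing 10% SDS/0.6% acetic acid. OD read at 590 nm (690 nm reference). Three repeats; IC50 from sigmoidal fit.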

Paracentrotus lividus [4] = assay: Antiproliferative activity against Paracentrotus lividus embryo assessed as cleavage alteration after 10 to 15 mins fertilization 45 to 60 mins before first mitotic cycle completeion; assay type: functional, organism-based; summary of the method: as §1
A549 [5] = assay: Cell cycle arrest in human A549 cells assessed as accumulation at G2/M phase after 24 hrs using propidium iodide staining by flow cytometry; assay type: functional, cell-based
Summary of the method: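 A549 cells seeded at 5 × 10⁵ per 50 mm dish and treated 24 h, with 0.4% DMSO as negative control. Cells were trypsinized, fixed in 70% ethanol at −20 °C, then treated with RNase 1 mg/mL for 30 min at 37 °C and propidium iodide for 30 min at 37 °C. DNA content of 10000 cells measured by flow cytometry; EC50 for G2/M accumulation.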

A549 [6] = assay: Induction of microtubule disruption in human A549 cells at 20 uM after 8 hrs by indirect immunofluorescence microscopic analysis; assay type: functional, cell-based
Paracentrotus lividus [7] = assay: Toxicity in Paracentrotus lividus embryo assessed as mortality at => 1 uM after 9 to 12 hrs fertilization; assay type: organism-based; conditions: in vivo
A549 [8] = assay: Induction of microtubule disruption in human A549 cells at 5 uM after 8 hrs by indirect immunofluorescence microscopic analysis; assay type: functional, cell-based
Summary of the method: (§2)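 A549 cells on glass coverslips (2 × 10⁴ per coverslip) exposed 8 h at 37 °C, 5% CO₂, with 0.6% DMSO as negative control. Fixed cells were stained with mouse anti-α-tubulin (1:400) and Alexa Fluor 488 goat anti-mouse IgG (1:200). Microtubule network examined by fluorescence microscopy.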

Bos taurus = organism: Bos taurus; assay: Inhibition of purified bovine brain tubulin polymerization at 10 uM after 1 hr by VEC-DIC microscopic analysis
Summary of the method: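 Bovine brain tubulin (1.2 mg/mL) in BRB80 (80 mM PIPES pH 6.8, 1 mM MgCl₂, 1 mM EGTA) was polymerized with 10% DMSO and 0.5 mM GTP. It was then incubated 1 h at 37 °C with compound, using 0.6% DMSO as negative control. Microtubule assembly was scored by VEC-DIC video microscopy.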

[9] = Inhibition of tubulin polymerization at 10 uM
A549 [10] = assay: Induction of microtubule disruption in human A549 cells at 25 uM after 8 hrs by indirect immunofluorescence microscopic analysis; assay type: functional, cell-based; summary of the method: as §2
[11] = Homo sapiens, A549, 24 h, read-out: EC50

| Compound | EC50 (Paracentrotus lividus [1]) [nM] | EC50 (Paracentrotus lividus [2]) [nM] | EC50 (Paracentrotus lividus [4]) [nM] | other results |
| --- | --- | --- | --- | --- |
| COC(=O)Nc1nc2cc(C(=O)c3cccs3)ccc2[nH]1 [NOCODAZOLE] | 100 | 10 | 5 | IC50 (A549 [3]): 36.6 nM; EC50 (A549 [5]; [11]): 106 nM |
| c1ccc(-c2nnc(Nc3ccc4c(c3)OCCO4)o2)c(NCc2ccns2)c1 | 5000 | 5000 | 2000 | – |
| Nc1nc2ccccc2cc1-c1nnc(Nc2ccc3c(c2)OCO3)o1 | > 2000 | 2000 | 50 | – |
| c1cncc(CNc2cn[nH]c2-c2nnc(Nc3ccc4c(c3)OCO4)o2)c1 | > 10000 | > 10000 | 1000 | – |
| c1cncc(CNc2ccccc2-c2nnc(Nc3ccc4c(c3)OCCO4)o2)c1 | 5 | 5 | 1 | – |
| Cn1ncc(NCc2cccnc2)c1-c1nnc(Nc2ccc3c(c2)OCCO3)o1 | > 2500 | 1000 | 200 | – |
| c1cc(CNc2csnc2-c2nnc(Nc3ccc4c(c3)OCO4)o2)ccn1 | 20 | 5 | 2 | – |
| Nc1csnc1-c1nnc(Nc2ccc3c(c2)OCO3)o1 | > 5000 | 4000 | 500 | IC50 (A549 [3]): > 20000 nM; EC50 (A549 [5]; [11]): > 20000 nM; Activity (A549 [6]): inactive |
| COc1cc(-c2nnc(Nc3ccc4c(c3)OCO4)o2)cc(OC)c1OC | > 5000 | 1000 | 400 | Activity (Paracentrotus lividus [7]): Toxic |
| c1cncc(CNc2cn[nH]c2-c2nnc(Nc3ccc4c(c3)OCCO4)o2)c1 | > 10000 | > 10000 | 1000 | – |
| COc1cc(N)c(-c2nnc(Nc3ccc4c(c3)OCO4)o2)c(OC)c1 | 1000 | 200 | 50 | – |
| CS(=O)(=O)c1ccc(Nc2nnc(-c3ccccc3N)o2)cc1 | > 5000 | > 4000 | 4000 | – |
| Nc1ccccc1-c1nnc(Nc2ccc3c(c2)OCO3)o1 | 1000 | 10 | 1 | IC50 (A549 [3]): 3000 nM; Activity (A549 [8]): inactive; Activity (Bos taurus): Active; EC50 (A549 [5]; [11]): 8550 nM; Activity [9]: Active; Activity (A549 [10]): Active |
| c1ccc(-c2nnc(Nc3ccc4c(c3)OCO4)o2)c(NCc2ccncc2)c1 | 5 | 2 | 0.5 | – |
| c1cc(CNc2csnc2-c2nnc(Nc3ccc4c(c3)OCCO4)o2)ccn1 | 100 | 5 | 2 | IC50 (A549 [3]): 53.5 nM; Activity (A549 [8]): Active; Activity (Bos taurus): Active; EC50 (A549 [5]; [11]): 63 nM; EC50 (A549 [5]; a549): Dose-dependent effect; Activity [9]: Active |
| Nc1[nH]ncc1-c1nnc(Nc2ccc3c(c2)OCO3)o1 | > 20000 | > 20000 | > 20000 | – |
| COc1ccc(/C=C\c2cc(OC)c(OC)c(OC)c2)cc1OP(=O)(O)O [FOSBRETABULIN DISODIUM] | 1000 | 10 | 5 | – |
| COc1cc([C@@H]2c3cc4c(cc3[C@H](O)[C@H]3COC(=O)[C@H]23)OCO4)cc(OC)c1OC [PODOFILOX] | 500 | 50 | 20 | – |
| COc1ccc(-c2nnc(Nc3ccc4c(c3)OCCO4)o2)c(N)c1 | 200 | 100 | 25 | – |
| Nc1csnc1-c1nnc(Nc2ccc(Cl)cc2)o1 | 500 | 500 | 200 | – |
| c1ccc(-c2nnc(Nc3ccc4c(c3)OCCO4)o2)c(NCc2ccncc2)c1 | 5 | 2 | 0.5 | IC50 (A549 [3]): 15 nM; Activity (A549 [8]): Active; Activity (Bos taurus): Active; EC50 (A549 [5]; [11]): 44.5 nM; EC50 (A549 [5]; a549): Dose-dependent effect; Activity [9]: Active |
| c1cncc(CNc2ccccc2-c2nnc(Nc3ccc4c(c3)OCO4)o2)c1 | 5 | 5 | 1 | – |
| Clc1ccc(Nc2nnc(-c3nscc3NCc3cccnc3)o2)cc1 | > 2500 | 2000 | 500 | – |
| Nc1ccccc1-c1nnc(Nc2ccc3c(c2)OCCO3)o1 | 100 | 20 | 1 | IC50 (A549 [3]): 1570 nM; Activity (A549 [8]): inactive; Activity (Bos taurus): Active; EC50 (A549 [5]; [11]): 2820 nM; Activity [9]: Active; Activity (A549 [10]): Active |
| c1cncc(CNc2csnc2-c2nnc(Nc3ccc4c(c3)OCCO4)o2)c1 | 100 | 10 | 5 | – |
| Nc1cc2c(cc1-c1nnc(Nc3ccc4c(c3)OCO4)o1)OCO2 | 200 | 500 | 50 | – |
| COc1ccc(/C=C\c2cc(OC)c3c(c2)OCO3)cc1O [Combretastatin A-2] | 50 | 10 | 2 | – |
| c1cncc(CNc2csnc2-c2nnc(Nc3ccc4c(c3)OCO4)o2)c1 | 50 | 50 | 5 | – |
